Source: ChEMBL document CHEMBL3856289, “Discovery of ONO-7300243 from a Novel Class of Lysophosphatidic Acid Receptor 1 Antagonists: From Hit to Lead” (ACS Med Chem Lett, 2016)
In brackets after ≈: the same amount, converted by molar mass. Activity calls are given as the source filed them. The rule behind the calls is not given here.

How the values were obtained:
[1] = target: T1, Lysophosphatidic acid receptor 1 (Homo sapiens, UniProt Q92633); assay: Antagonist activity at human LPA1 receptor expressed in CHO cells assessed as reduction in LPA-induced intracellular Ca2+ concentration pretreated with compound followed by LPA addition by fluorescence assay; format: functional, cell-based
Summary of the method: (§1)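 IC50s came from nonlinear regression of 5-point concentration–response curves, reported with 95% confidence intervals.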

[2] = target: T1, Lysophosphatidic acid receptor 1; assay: Antagonist activity at human LPA1 receptor expressed in CHO cells assessed as reduction in LPA-induced intracellular Ca2+ concentration at 1 uM pretreated with compound followed by LPA addition by fluorescence assay; format: functional, cell-based
Rattus norvegicus [3] = assay: Reduction in intraurethral pressure in conscious rat at 1 mg/kg, po measured after 60 mins; format: functional, organism-based; conditions: 30 mg/kg, in the assay text read “30 mg/kg” for “1 mg/kg”
Summary of the method: (§2)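 Conscious rats were dosed orally at 0 min with no LPA stimulation. Intraurethral pressure and mean blood pressure were recorded continuously for 60 min and averaged over 10-min intervals. Comparison was against vehicle.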

Rattus norvegicus [4] = assay: Toxicity in conscious rat assessed as reduction in mean blood pressure at 1 mg/kg, po measured after 60 mins; format: organism-based; conditions: in vivo, 1 h; summary of the method: as §2
[5] = target: T2, Lysophosphatidic acid receptor 3 (Homo sapiens, UniProt Q9UBY5); assay: Inhibition of LPA3 (unknown origin); summary of the method: as §1
T2 sequence (Q9UBY5 whole entry): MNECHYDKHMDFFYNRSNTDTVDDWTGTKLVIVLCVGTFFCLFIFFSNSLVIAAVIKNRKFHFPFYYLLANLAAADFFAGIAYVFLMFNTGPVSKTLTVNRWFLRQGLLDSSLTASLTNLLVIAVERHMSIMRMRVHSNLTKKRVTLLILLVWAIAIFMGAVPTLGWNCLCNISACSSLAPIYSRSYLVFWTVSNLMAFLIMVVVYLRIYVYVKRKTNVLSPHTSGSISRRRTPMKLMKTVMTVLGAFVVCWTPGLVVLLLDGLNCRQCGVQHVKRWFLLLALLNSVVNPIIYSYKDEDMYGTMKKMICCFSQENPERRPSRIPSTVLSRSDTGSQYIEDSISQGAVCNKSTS

[6] = Half life in human liver microsomes at 0.5 mg/ml; format: ADME
Summary of the method: (§3)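 Liver microsomes were used at 0.5 mg/mL with NADPH. Half-life is reported in min.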

Rattus norvegicus [7] = assay: Inhibition of LPA-induced increase of intraurethral pressure in anesthetized rat at 10 mg/kg, id administered at 0 mins followed by LPA challenge at 0, 5, 15, 30 and 60 mins; format: functional; conditions: Urethra
Summary of the method: (§4)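 Anesthetized rats received compound in 0.5% methylcellulose intraduodenally at 0 min. LPA (300 μg/kg) was given i.v. before dosing and at 5, 15, 30 and 60 min. The read-out is the maximal inhibition rate of the LPA-evoked intraurethral pressure rise.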

[8] = Solubility of the compound in buffer at pH 6.8; format: physicochemical
[9] = Half life in rat liver microsomes at 0.5 mg/ml; format: ADME; summary of the method: as §3
[10] = target: Lysophosphatidic acid receptor 2 (Homo sapiens, UniProt Q9HBW0); assay: Inhibition of LPA2 (unknown origin); summary of the method: as §1
[11] = Apparent permeability in human Caco2 cells; format: ADME, cell-based; conditions: Caco-2
Rattus norvegicus [12] = assay: Inhibition of LPA-induced increase of intraurethral pressure in rat at 10 mg/kg, po administered 60 mins prior to LPA addition; format: functional, organism-based; conditions: Urethra
Summary of the method: (§5)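 Conscious rats were dosed orally. After 60 min, LPA (300 μg/kg) was injected i.v. and intraurethral pressure was recorded under short-term anesthesia. ID50 was taken from the dose–response.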

Rattus norvegicus [13] = assay: In vivo antagonist activity at LPA1 receptor in conscious rat assessed as decrease in intraurethral pressure at 30 mg/kg, po; format: functional, organism-based; summary of the method: as §2
Rattus norvegicus [14] = assay: Inhibition of LPA-induced increase of intraurethral pressure in po dosed rat administered 60 mins prior to LPA addition; format: functional; conditions: Urethra; summary of the method: as §5
Rattus norvegicus [15] = assay: Inhibition of LPA-induced increase of intraurethral pressure in rat at 30 mg/kg, po administered 60 mins prior to LPA addition; format: functional, organism-based; conditions: Urethra; summary of the method: as §5
Rattus norvegicus [16] = assay: Inhibition of LPA-induced increase of intraurethral pressure in anesthetized rat at 3 mg/kg, id administered at 0 mins followed by LPA challenge at 0, 5, 15, 30 and 60 mins; format: functional; conditions: Urethra; summary of the method: as §4
Rattus norvegicus [17] = assay: Toxicity in conscious rat assessed as reduction in mean blood pressure at 30 mg/kg, po; format: organism-based; conditions: in vivo; summary of the method: as §2
[18] = Total clearance in rat at 3 mg/kg, iv; format: ADME, organism-based; conditions: in vivo
[19] = Half life in rat at 3 mg/kg, iv; format: ADME, organism-based; conditions: in vivo

Lysophosphatidic acid receptor 2, sequence (Q9HBW0 whole entry): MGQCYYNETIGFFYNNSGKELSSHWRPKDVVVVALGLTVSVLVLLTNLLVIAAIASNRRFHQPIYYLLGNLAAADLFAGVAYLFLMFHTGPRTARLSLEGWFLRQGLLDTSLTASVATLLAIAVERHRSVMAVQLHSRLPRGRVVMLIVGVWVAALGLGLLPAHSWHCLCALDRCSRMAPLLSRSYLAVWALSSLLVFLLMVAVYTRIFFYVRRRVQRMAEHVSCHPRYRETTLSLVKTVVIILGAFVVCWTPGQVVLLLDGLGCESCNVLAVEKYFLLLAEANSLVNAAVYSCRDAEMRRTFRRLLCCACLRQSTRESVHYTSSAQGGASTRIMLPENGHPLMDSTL
T1 sequence (Q92633 whole entry): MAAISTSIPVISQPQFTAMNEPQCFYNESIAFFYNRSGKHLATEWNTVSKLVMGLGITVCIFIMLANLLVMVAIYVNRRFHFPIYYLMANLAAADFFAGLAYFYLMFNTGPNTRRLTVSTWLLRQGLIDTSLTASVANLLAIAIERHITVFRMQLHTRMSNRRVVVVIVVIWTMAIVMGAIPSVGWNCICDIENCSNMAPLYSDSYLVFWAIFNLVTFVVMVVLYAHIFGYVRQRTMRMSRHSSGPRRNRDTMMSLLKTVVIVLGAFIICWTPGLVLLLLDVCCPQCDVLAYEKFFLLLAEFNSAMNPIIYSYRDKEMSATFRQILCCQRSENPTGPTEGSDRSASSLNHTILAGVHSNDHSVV

## COc1cc(C(=O)N(CCCc2ccccc2)Cc2ccc(Oc3ccc(C)cc3C(=O)O)cc2)cc(OC)c1C
[1]
  IC50: 42 nM

## COc1ccc(C(=O)N(CCCc2ccccc2)Cc2ccc(-c3ccccc3C(=O)O)cc2)cc1OC
[1]
  IC50: 3700 nM

## Cc1cccc(C(=O)N(CCCc2ccccc2)Cc2ccc(-c3ccccc3C(=O)O)cc2)c1
[1]
  IC50: 1700 nM

## O=C(O)c1ccccc1-c1ccc(CN(CCCc2ccccc2)C(=O)c2ccccc2)cc1
[1]
  IC50: 12100 nM

## COc1cc(C(=O)N(C/C=C/c2ccccc2)Cc2ccc(CC(=O)O)cc2)cc(OC)c1C
[1]
  IC50: > 1000 nM

## COc1cc(OC)cc(C(=O)N(CCCc2ccccc2)Cc2ccc(Oc3ccc(C(=O)O)cc3)cc2)c1
[2]
  inhibition: 44%

## COc1cc(C(=O)N(CCCc2ccccc2)Cc2ccc(-c3ccccc3C(=O)O)cc2)cc(OC)c1OC
[1]
  IC50: 390 nM

## COc1cc(C(=O)N(CCCc2ccccc2)Cc2ccc(Oc3c(C)cccc3C(=O)O)cc2)cc(OC)c1C
[1]
  IC50: 140 nM

## COc1ccc(C(=O)N(CCCc2ccccc2)Cc2ccc(-c3ccccc3C(=O)O)cc2)cc1
[1]
  IC50: 4400 nM

## COc1cc(C(=O)N(CCCc2ccccc2)Cc2ccc(Oc3cccc(C)c3C(=O)O)cc2)cc(OC)c1C
[1]
  IC50: 100 nM

## COc1cc(OC)cc(C(=O)N(CCCc2ccccc2)Cc2ccc(-c3ccccc3C(=O)O)cc2)c1
[1]
  IC50: 260 nM

## COc1cc(OC)cc(C(=O)N(CCCc2ccccc2)Cc2ccc(-c3ccccc3CC(=O)O)cc2)c1
[1]
  IC50: 210 nM

## CCOc1ccccc1OCCN[C@H](C)Cc1ccc(OC)c(S(N)(=O)=O)c1 [TAMSULOSIN]
Rattus norvegicus [3]
  Activity: Active
Rattus norvegicus [4]
  Activity: Toxic

## COc1cc(C(=O)N(CCCOc2cccc(C(=O)O)c2)CCCc2ccccc2)cc(OC)c1C
[1]
  IC50: 680 nM

## COc1ccccc1C(=O)N(CCCc1ccccc1)Cc1ccc(-c2ccccc2C(=O)O)cc1
[1]
  IC50: 3300 nM

## COc1cc(C(=O)N(CCCc2cccc(F)c2)Cc2ccc(CC(=O)O)cc2)cc(OC)c1C
[1]
  IC50: 190 nM

## COc1cc(C(=O)N(CCc2ccccc2)Cc2ccc(OCC(=O)O)cc2)cc(OC)c1C
[1]
  IC50: > 10000 nM

## COc1cc(C(=O)N(CCCc2ccccc2)Cc2ccc(C(=O)O)cc2)cc(OC)c1C
[1]
  IC50: > 1000 nM

## COc1cc(C(=O)N(CCCc2ccccc2)Cc2ccc(Oc3ccccc3C(=O)O)cc2)cc(OC)c1C
[1]
  IC50: 71 nM

## COc1cc(C(=O)N(CCCc2ccccc2)Cc2ccc(Oc3ccccc3C(=O)O)cc2)cc(OC)c1OC
[1]
  IC50: 130 nM

## O=C(O)c1ccccc1-c1ccc(CN(CCCc2ccccc2)C(=O)c2cccc(F)c2)cc1
[1]
  IC50: 5500 nM

## COc1cc(C(=O)N(CCCc2ccccc2)Cc2ccc(Oc3ccc(Cl)cc3C(=O)O)cc2)cc(OC)c1C
[5]
  IC50: > 10000 nM
[6]
  half-life: < 15 min
Rattus norvegicus [7]
  inhibition in vivo at 10 mg/kg: 53%
[1]
  IC50: 3.5 nM
[8]
  solubility: 69 µM (≈ 39.6 µg/mL)
[9]
  half-life: < 15 min
[10]
  IC50: 790 nM

## COc1cc(C(=O)N(CCCc2ccccc2F)Cc2ccc(CC(=O)O)cc2)cc(OC)c1C
[1]
  IC50: 220 nM

## COc1cc(C(=O)N(CCCc2ccccc2)Cc2ccc(Oc3cc(C)ccc3C(=O)O)cc2)cc(OC)c1C
[1]
  IC50: 15 nM

## Cc1cc(C)cc(C(=O)N(CCCc2ccccc2)Cc2ccc(-c3ccccc3C(=O)O)cc2)c1
[1]
  IC50: 260 nM

## COc1cc(C(=O)N(CCCc2ccccc2)Cc2ccc(OCC(=O)O)cc2)cc(OC)c1C
[5]
  IC50: > 10000 nM
[6]
  half-life: 22 min
Rattus norvegicus [7]
  inhibition in vivo at 10 mg/kg: 44%
[1]
  IC50: 100 nM
[8]
  solubility: 84 µM (≈ 40.1 µg/mL)
[9]
  half-life: 24 min
[10]
  IC50: 23000 nM
[11]
  Papp: 3.2 ×10⁻⁶ cm/s

## COc1cc(OC)cc(C(=O)N(CCCc2ccccc2)Cc2ccc(Oc3cccc(C(=O)O)c3)cc2)c1
[1]
  IC50: 140 nM

## COc1cc(C(=O)N(CCCc2ccccc2)Cc2ccc(CC(=O)O)cc2)cc(OC)c1C
Rattus norvegicus [12]
  inhibition: Active
Rattus norvegicus [13]
  inhibition: Active
Rattus norvegicus [3]
  Activity: Active
[5]
  IC50: > 10000 nM
[6]
  half-life: 28 min
Rattus norvegicus [7]
  inhibition in vivo at 10 mg/kg: 88%
[1]
  IC50: 160 nM
Rattus norvegicus [14]
  inhibition: Dose-dependent effect
Rattus norvegicus [14]; read-out: ID50 (the source's name)
  ED50: 11.6 mg/kg
Rattus norvegicus [15]
  inhibition: Active
[8]
  solubility: 73 µM (≈ 33.7 µg/mL)
[9]
  half-life: 29 min
Rattus norvegicus [16]
  inhibition in vivo at 3 mg/kg: 62%
Rattus norvegicus [17]
  Activity: Non-Toxic
[18]
  clearance: 15.9 mL/min/kg
[10]
  IC50: 8600 nM
[11]
  Papp: 15.9 ×10⁻⁶ cm/s
[19]
  half-life: 18 min

## COc1cc(OC)cc(C(=O)N(CCCc2ccccc2)Cc2ccc(Oc3ccccc3C(=O)O)cc2)c1
[1]
  IC50: 89 nM

## COc1cc(OC)cc(C(=O)N(CCCc2ccccc2)Cc2ccc(-c3ccccc3CCC(=O)O)cc2)c1
[1]
  IC50: 230 nM

## COc1cccc(C(=O)N(CCCc2ccccc2)Cc2ccc(-c3ccccc3C(=O)O)cc2)c1
[1]
  IC50: 1300 nM

## COc1cc(C(=O)N(CCCc2ccc(F)cc2)Cc2ccc(CC(=O)O)cc2)cc(OC)c1C
[1]
  IC50: > 1000 nM

## COc1cc(C(=O)N(CCCCc2ccccc2)Cc2ccc(OCC(=O)O)cc2)cc(OC)c1C
[1]
  IC50: 6600 nM

## COc1cc(C(=O)N(CCCc2ccccc2)Cc2ccc(Oc3cc(Cl)ccc3C(=O)O)cc2)cc(OC)c1C
[1]
  IC50: 5.9 nM
